Where a name gives a salt, the structure may show the parent alone.
Experiments:
β1AR-m23 = β1AR-m23 (Meleagris gallopavo, UniProt P07700, A282L/C116L/F327A/F338M/M90V/R68S/Y227A); assay: Saturation binding of ^3H-DHA to DDM-solubilised receptor; set-up: species or system turkey; details: read-out: KD for ^3H-DHA, E. coli membranes, solubilised in DDM, n = 4
How it was run: (§1)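 Receptor expressed in E. coli XL1 by auto-induction (37°C 6 h, then 25°C overnight). French-press membranes were solubilised for 1 h on ice in 20 mM Tris pH 8, 0.4 M NaCl, 1% detergent. Binding ran in 20 mM Tris pH 8, 0.4 M NaCl, 0.1% DDM with 1.25-160 nM 3H-DHA. KD came from nonlinear regression; 2-4 experiments in duplicate.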

β1AR-JM3 [1] = target: T1, β1AR-JM3 (Meleagris gallopavo, UniProt P07700, A282L/C116L/D200E/D322K/F327A/F338M/I129V/M90V/R68S/Y227A/Y343L); assay: as above; set-up: species or system turkey; details: read-out: KD for ^3H-DHA, E. coli membranes, solubilised in DDM, n = 4
How it was run: as §1

[2] = Thermostability assay of cysteine mutants expressed in HEK293T cells; format: physicochemical, turkey; details: Cys mutants, solubilised in NG
How it was run: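 Transiently transfected HEK293T cells were harvested after 48 h, held 1 h on ice in 75 mM Tris pH 8, 12.5 mM MgCl2, 2 mM EDTA, then detergent-solubilised at 4°C. Samples were diluted in 20 mM Tris pH 8, 0.4 M NaCl and heated 30 min at a range of temperatures without ligand. 3H-DHA (80 nM final) was added for 1 h at 4°C; gel-filtration separation gave apparent Tm.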

[3] = Thermostability assay of detergent-solubilised receptors expressed in E. coli; format: physicochemical, turkey; details: for increase in thermostability (apparent Tm) relative to β1AR-m23: solubilised in NG
[4] = in dodecylmaltoside (DDM); cited from earlier work
β1AR-JM3 [5] = target: T1, β1AR-JM3; assay: Competition binding, displacement of ^3H-DHA; set-up: species or system turkey; details: competition with ^3H-DHA

T1 sequence (P07700 34-424 R68S/M90V/C116L/I129V/D200E/Y227A/A282L/D322K/F327A/F338M/Y343L): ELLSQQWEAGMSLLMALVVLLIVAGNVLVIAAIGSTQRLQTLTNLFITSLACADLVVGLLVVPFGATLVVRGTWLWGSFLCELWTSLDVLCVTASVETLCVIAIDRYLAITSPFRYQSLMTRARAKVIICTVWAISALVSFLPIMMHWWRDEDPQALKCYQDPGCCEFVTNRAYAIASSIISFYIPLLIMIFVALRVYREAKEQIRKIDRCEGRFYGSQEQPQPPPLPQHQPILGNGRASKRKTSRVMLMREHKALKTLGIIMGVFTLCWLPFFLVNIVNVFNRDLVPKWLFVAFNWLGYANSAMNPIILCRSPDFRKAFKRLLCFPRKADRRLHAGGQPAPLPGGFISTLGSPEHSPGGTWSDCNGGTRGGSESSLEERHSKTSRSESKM
Sequence of β1AR-m23 (P07700 34-424 R68S/M90V/C116L/Y227A/A282L/F327A/F338M): as the sequence (P07700 34-424 R68S/M90V/C116L/I129V/D200E/Y227A/A282L/D322K/F327A/F338M/Y343L) above, with V96I, E167D, K289D, L310Y counted along it

## 1-[4,6-propyl-^3H]dihydroalprenolol [^3H-DHA]
β1AR-m23
  Kd: 5.5 ± 1.1 nM
β1AR-JM3 [1]
  Kd: 10.6 ± 1.6 nM

## M44C: single cysteine mutant of β1AR-m23
[2]
  destabilisation (decrease in thermostability) relative to β1AR-m23: 4 °C

## wild-type receptor: residues 34-424 of the turkey β1AR
[3]; 1 mM ZnCl2
  decrease in stability on addition of Zn^2+: up to 7 °C

## β1AR-m23: residues 34-424 of turkey β1-adrenoceptor with R68S, M90V, Y227A, A282L, F327A, F338M and C116L
[4]
  increase of the apparent Tm relative to wild type: 21 °C
[3]; 0.8% NG, identical conditions
  apparent Tm: 23.4 ± 0.8 °C

## V103C: single cysteine mutant of β1AR-m23
[2]
  destabilisation (decrease in thermostability) relative to β1AR-m23: 7 °C

## NC[C@H](O)c1ccc(O)c(O)c1 [noradrenaline, L-(-)-norepinephrine bitartrate salt monohydrate]
β1AR-JM3 [5]
  fold weaker binding to β1AR-JM3 compared to wild-type β1AR: 4960 fold

## Y343L: most stabilising single mutation of β1AR-m23 from the leucine scan
[3]
  increase in thermostability (apparent Tm) relative to β1AR-m23: 5 °C

## D322K: β1AR-m23 salt bridge mutant D322K
[3]
  increase in thermostability (apparent Tm) relative to β1AR-m23: 5 °C
